# Assays:
# [1] = target: 5-hydroxytryptamine receptor 2B (Homo sapiens) (UniProt P41595); assay: Inhibition of recombinant human full length 5HT2B expressed in CHO-K1 cells at 100 uM incubated for 30 mins by TR-FRET assay relative to control; assay type: cell-based
# Summary of the method: (§1)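 Off-target screen against a panel of 44 receptors, enzymes and transporters, run in duplicate at a single 100 µM concentration. Results are given as % inhibition. No concentration-response follow-up was done.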
# [2] = target: Sodium channel protein type 2 subunit alpha (Homo sapiens) (UniProt Q99250); assay: Inhibition of recombinant human full length Nav1.2 expressed in CHO-K1 cells at 100 uM by manual patch clamp assay relative to control; assay type: cell-based; summary of the method: as §1
# Nav1.5 (late current) = Nav1.5 (late current) (Homo sapiens, UniProt Q14524); assay: Inhibition of recombinant human Nav1.5 late expressed in human HEK293 cells at 100 uM in presence of ATXII by automated Qpatch clamp assay relative to control; assay type: ADME, cell-based; conditions: HEK293 cells expressing recombinant human Nav1.5
# Nav1.5 (late current), sequence (Q14524 whole entry): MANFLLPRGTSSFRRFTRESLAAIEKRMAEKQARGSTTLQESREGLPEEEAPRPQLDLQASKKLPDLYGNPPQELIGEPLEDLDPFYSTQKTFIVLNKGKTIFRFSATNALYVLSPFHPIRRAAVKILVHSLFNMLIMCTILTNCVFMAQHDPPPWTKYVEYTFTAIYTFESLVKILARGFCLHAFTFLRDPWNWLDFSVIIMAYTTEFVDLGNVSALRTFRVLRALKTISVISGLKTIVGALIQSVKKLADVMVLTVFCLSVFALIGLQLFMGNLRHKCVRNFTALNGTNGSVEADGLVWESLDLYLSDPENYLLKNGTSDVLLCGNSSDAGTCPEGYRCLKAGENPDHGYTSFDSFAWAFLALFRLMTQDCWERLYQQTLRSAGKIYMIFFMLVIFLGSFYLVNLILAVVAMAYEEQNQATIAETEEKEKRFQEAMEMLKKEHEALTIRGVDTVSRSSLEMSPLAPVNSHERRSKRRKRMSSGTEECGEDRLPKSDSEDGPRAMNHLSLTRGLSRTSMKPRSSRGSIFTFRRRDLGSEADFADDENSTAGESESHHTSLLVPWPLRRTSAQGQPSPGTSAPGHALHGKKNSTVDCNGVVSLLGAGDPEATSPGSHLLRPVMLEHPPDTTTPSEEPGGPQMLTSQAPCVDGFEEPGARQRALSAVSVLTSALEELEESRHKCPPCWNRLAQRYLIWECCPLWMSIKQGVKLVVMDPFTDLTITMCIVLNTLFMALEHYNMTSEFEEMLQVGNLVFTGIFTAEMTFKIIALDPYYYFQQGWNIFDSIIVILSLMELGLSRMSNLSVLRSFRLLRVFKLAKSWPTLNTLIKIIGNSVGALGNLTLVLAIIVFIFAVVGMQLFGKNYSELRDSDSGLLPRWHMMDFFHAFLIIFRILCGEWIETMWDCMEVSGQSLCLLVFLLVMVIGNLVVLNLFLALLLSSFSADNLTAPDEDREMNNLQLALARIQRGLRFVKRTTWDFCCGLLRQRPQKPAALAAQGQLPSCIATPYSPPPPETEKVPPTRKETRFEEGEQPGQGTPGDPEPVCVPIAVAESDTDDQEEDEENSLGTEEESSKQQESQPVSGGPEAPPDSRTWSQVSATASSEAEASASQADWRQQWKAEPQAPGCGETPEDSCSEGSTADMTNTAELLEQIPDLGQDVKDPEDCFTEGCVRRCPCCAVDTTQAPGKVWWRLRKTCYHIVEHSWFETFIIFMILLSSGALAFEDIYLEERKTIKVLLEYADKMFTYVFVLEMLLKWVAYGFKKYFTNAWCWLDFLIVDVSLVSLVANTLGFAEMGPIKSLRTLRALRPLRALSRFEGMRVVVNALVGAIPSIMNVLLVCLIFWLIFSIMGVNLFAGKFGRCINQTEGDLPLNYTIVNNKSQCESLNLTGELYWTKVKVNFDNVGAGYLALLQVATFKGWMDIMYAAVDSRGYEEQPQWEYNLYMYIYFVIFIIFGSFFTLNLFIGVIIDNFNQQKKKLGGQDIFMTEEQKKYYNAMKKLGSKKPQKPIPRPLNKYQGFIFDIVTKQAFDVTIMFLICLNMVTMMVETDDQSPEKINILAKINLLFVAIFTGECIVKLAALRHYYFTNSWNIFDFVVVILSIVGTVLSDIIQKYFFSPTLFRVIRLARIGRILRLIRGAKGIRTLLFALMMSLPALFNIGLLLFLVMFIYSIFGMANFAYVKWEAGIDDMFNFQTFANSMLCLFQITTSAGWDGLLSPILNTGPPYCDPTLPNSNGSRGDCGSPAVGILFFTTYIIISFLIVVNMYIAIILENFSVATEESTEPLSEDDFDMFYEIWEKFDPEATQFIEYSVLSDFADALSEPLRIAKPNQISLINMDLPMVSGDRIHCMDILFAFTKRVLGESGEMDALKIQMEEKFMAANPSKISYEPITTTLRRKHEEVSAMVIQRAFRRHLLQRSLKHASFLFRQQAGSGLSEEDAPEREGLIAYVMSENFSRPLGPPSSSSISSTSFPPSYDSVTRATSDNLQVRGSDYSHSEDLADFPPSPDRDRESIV
# Summary of the method: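 Part of an eight-assay CiPA panel run on a QPatch HT automated patch clamp at 3, 30 and 100 µM, in duplicate. The test compound came from a 30 mM DMSO stock. Data were filtered for seal quality, seal drop and current amplitude, and reported as mean percent inhibition.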
# [3] = Permeability across apical to basolateral side in human Caco2 cells at 10 uM by LC-MS/MS analysis; assay type: ADME, cell-based; conditions: Caco-2, read-out: permeability
# CYP3A4 [4] = target: T1, CYP3A4 (Homo sapiens, UniProt P08684); assay: Residual activity of human liver microsome CYP3A4 at 3 uM in presence of NADPH incubated for 10 to 30 mins by LC-MS-MS analysis; conditions: human liver microsomes
# T1 sequence (P08684 whole entry): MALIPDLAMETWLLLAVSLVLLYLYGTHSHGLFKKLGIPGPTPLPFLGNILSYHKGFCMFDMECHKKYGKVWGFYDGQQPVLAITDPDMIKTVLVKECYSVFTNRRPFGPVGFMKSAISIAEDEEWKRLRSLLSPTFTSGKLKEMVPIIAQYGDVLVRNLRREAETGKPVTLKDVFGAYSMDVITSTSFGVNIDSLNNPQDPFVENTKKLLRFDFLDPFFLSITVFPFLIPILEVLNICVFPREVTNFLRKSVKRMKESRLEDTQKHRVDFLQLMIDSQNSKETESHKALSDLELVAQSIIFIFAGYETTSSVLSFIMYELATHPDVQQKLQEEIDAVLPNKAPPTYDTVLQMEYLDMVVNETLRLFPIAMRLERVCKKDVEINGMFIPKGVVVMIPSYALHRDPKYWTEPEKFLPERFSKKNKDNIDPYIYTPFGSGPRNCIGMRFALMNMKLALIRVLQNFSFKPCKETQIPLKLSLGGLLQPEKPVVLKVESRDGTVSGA
# CYP3A4 [5] = target: T1, CYP3A4; assay: Residual activity of human liver microsome CYP3A4 at 0.1 uM in presence of NADPH incubated for 10 to 30 mins by LC-MS-MS analysis; conditions: human liver microsomes
# [6] = target: Voltage-gated inwardly rectifying potassium channel KCNH2 (Homo sapiens, UniProt Q12809); assay: Inhibition of human ERG
# Voltage-gated inwardly rectifying potassium channel KCNH2, sequence (Q12809 whole entry): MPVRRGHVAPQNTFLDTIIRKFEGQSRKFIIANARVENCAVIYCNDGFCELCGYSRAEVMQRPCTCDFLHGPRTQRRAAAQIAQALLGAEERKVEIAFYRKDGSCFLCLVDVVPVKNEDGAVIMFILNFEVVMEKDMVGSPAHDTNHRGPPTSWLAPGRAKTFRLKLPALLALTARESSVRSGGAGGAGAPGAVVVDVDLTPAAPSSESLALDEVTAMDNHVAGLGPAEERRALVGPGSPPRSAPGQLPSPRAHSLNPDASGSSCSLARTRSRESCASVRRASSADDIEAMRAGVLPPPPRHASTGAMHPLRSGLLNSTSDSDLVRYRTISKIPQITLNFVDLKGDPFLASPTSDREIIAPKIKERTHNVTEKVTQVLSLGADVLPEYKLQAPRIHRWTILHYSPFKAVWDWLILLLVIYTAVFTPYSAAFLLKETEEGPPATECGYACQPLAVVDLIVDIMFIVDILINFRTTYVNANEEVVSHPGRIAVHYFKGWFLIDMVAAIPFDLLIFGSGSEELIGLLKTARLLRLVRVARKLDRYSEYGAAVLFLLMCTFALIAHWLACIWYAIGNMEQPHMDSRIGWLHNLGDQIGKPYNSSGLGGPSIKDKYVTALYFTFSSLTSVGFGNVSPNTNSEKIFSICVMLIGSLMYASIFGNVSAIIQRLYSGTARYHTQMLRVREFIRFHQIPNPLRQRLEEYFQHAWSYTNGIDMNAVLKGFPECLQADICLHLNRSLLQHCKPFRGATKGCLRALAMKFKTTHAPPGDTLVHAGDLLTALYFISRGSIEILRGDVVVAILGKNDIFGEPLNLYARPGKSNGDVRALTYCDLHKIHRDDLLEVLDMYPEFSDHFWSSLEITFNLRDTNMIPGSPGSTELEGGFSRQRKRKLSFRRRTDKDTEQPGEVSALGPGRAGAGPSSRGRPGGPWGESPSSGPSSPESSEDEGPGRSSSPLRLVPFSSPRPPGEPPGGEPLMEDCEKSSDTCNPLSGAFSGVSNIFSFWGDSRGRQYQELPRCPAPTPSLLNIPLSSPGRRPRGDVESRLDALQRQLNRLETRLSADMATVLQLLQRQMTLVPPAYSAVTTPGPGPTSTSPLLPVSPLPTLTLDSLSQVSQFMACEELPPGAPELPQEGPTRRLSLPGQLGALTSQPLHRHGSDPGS
# [7] = target: Sodium channel protein type 5 subunit alpha (Homo sapiens, UniProt Q14524); assay: Activation of recombinant human Nav1.5 late expressed in human HEK293 cells assessed as activation of late current at 30 uM by automated Qpatch clamp assay relative to control; assay type: ADME, cell-based; conditions: hek293, 30 µM
# Summary of the method: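 Part of an eight-assay CiPA panel run in duplicate on an automated QPatch HT patch-clamp system at 3, 30 and 100 µM. Test compound came from a 30 mM DMSO stock. Records were filtered for seal quality, seal drop and current amplitude, and mean percent values are reported.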
# CYP3A4 [8] = target: T1, CYP3A4; assay: Residual activity of human liver microsome CYP3A4 at 1 uM in presence of NADPH incubated for 10 to 30 mins by LC-MS-MS analysis; conditions: human liver microsomes
# Staphylococcus aureus [9] = assay: Potency index, ratio of MIC90 of ciprofloxacin to MIC90 of compound for antibacterial activity against Fluoroquinolone-resistant Staphylococcus aureus assessed as reduction in bacterial growth by CLSI based broth microdilution method; assay type: functional
# CYP2D6 = CYP2D6 (Homo sapiens, UniProt P10635); assay: Inhibition of human liver microsome CYP2D6 at 10 uM in presence of NADPH incubated for 10 to 30 mins by LC-MS-MS analysis; assay type: ADME; conditions: human liver microsomes, time 10-30 min
# [10] = Metabolic stability in mouse liver microsomes assessed as half life at 10 uM incubated for 5 mins followed by NADPH addition and measured upto 60 mins by LC-MS analysis; assay type: ADME, Microsome; conditions: time 65 min
# [11] = Metabolic stability in human liver microsomes assessed as half life at 10 uM incubated for 5 mins followed by NADPH addition and measured upto 60 mins by LC-MS analysis; assay type: ADME, Microsome; conditions: time 65 min
# [12] = target: Histamine H2 receptor (Homo sapiens) (UniProt P25021); assay: Inhibition of recombinant human full length histamine H2 receptor expressed in CHO-K1 cells using [125I] Aminopotentidine as […] at 100 uM incubated for 120 mins by scintillation counting method relative to control; assay type: cell-based; summary of the method: as §1
# Histamine H2 receptor (Homo sapiens), sequence (P25021 whole entry): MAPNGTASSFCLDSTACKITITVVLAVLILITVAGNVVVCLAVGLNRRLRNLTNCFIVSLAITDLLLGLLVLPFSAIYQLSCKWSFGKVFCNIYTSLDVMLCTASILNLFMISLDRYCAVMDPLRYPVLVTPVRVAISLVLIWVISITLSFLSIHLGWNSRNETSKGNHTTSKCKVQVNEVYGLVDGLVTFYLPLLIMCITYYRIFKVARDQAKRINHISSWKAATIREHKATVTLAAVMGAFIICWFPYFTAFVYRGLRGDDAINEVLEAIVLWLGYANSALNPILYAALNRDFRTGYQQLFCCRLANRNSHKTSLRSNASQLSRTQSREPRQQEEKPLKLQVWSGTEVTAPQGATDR
# CYP2C19 = CYP2C19 (Homo sapiens, UniProt P33261); assay: Inhibition of human liver microsome CYP2C19 at 10 uM in presence of NADPH incubated for 10 to 30 mins by LC-MS-MS analysis; assay type: ADME; conditions: human liver microsomes, time 10-30 min
# CYP3A4 [13] = target: T1, CYP3A4; assay: Residual activity of human liver microsome CYP3A4 at 0.3 uM in presence of NADPH incubated for 10 to 30 mins by LC-MS-MS analysis; conditions: human liver microsomes
# Streptococcus pneumoniae [14] = assay: Antibacterial activity against penicillin-susceptible Streptococcus pneumoniae LSI-4234 assessed as reduction in bacterial growth by CLSI based broth microdilution method; assay type: functional
# Streptococcus pneumoniae [15] = assay: Antibacterial activity against penicillin-resistant Streptococcus pneumoniae LSI-4246 assessed as reduction in bacterial growth by CLSI based broth microdilution method; assay type: functional
# Staphylococcus aureus [16] = assay: Antibacterial activity against methicillin-resistant Staphylococcus aureus DRL-3161 assessed as reduction in bacterial growth by CLSI based broth microdilution method; assay type: functional
# [17] = Inhibition of Staphylococcus aureus DNA gyrase using relaxed pBR322 DNA as substrate incubated for 30 mins by agarose gel electrophoresis method
# [18] = target: Sodium-dependent dopamine transporter (Homo sapiens) (UniProt Q01959); assay: Inhibition of recombinant human full length Dopamine transporter expressed in CHO-S cells at 100 uM in presence of [125I]-RTI-55 incubated for 180 mins by scintillation counting method relative to control; assay type: cell-based; summary of the method: as §1
# Enterococcus faecalis = assay: Antibacterial activity against Enterococcus faecalis ATCC 29212 assessed as reduction in bacterial growth by CLSI based broth microdilution method; assay type: functional
# Enterococcus faecium = assay: Antibacterial activity against Vancomycin-susceptible Enterococcus faecium DRL-4193 assessed as reduction in bacterial growth by CLSI based broth microdilution method; assay type: functional
# KCNQ1 = KCNQ1 (Homo sapiens, UniProt P51787); assay: Inhibition of recombinant human KCNQ1 expressed in CHO-K1 cells at 3 uM by automated Qpatch clamp assay relative to control; assay type: ADME, cell-based; conditions: CHO-K1 cells expressing recombinant human KCNQ1
# KCNQ1, sequence (P51787 whole entry): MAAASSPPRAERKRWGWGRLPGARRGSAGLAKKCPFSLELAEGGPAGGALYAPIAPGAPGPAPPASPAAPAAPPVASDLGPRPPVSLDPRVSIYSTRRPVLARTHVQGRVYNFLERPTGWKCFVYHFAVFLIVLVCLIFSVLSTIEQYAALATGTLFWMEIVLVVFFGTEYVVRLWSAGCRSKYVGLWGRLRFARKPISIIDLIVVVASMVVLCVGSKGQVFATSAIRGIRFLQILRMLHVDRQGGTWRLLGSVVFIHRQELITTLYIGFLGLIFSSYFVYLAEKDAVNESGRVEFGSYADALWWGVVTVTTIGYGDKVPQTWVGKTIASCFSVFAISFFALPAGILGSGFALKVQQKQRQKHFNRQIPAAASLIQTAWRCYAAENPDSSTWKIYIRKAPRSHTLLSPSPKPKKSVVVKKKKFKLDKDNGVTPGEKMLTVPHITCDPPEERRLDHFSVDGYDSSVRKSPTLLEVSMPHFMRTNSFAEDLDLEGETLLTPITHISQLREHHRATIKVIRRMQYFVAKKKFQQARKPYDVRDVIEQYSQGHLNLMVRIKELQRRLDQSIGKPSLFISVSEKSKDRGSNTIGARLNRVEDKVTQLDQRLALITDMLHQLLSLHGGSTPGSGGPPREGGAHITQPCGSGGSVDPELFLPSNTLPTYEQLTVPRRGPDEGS
# Summary of the method: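 KCNQ1/hminK current recorded in duplicate on an automated QPatch HT at 3, 30 and 100 µM, from a 30 mM DMSO stock. Records were filtered for seal quality, seal drop and current amplitude. Peak outward current was evoked by a step to 60 mV. Block is the test-compound amplitude divided by control, where control is the mean over 15 s at the end of the control period. Chromanol 293B was the positive control.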
# Staphylococcus aureus [19] = assay: Antibacterial activity against cystic fibrosis patient isolate Staphylococcus aureus assessed as reduction in bacterial growth by CLSI based broth microdilution method; assay type: functional
# Staphylococcus aureus [20] = assay: Antibacterial activity against Staphylococcus aureus ATCC 29213 assessed as reduction in bacterial growth by CLSI based broth microdilution method; assay type: functional
smiles,measurement,setting,value
COc1ccc2ncc(F)c(CC[C@@]3(O)CO[C@@H]4[C@@H](NCc5cc6c(cn5)OCCO6)CO[C@@H]43)c2n1,inhibition,[1],95%
same,inhibition,[2],78%
same,inhibition at 100 µM,Nav1.5 (late current),50.9%
same,Papp A→B at 10 µM,[3],10.8 ×10⁻⁶ cm/s
same,residual activity at 3 µM,CYP3A4 [4],60.4%
same,residual activity at 0.1 µM,CYP3A4 [5],97%
same,IC50,[6],66 µM
same,Activity,[7],7.7%
same,residual activity at 1 µM,CYP3A4 [8],60.4%
same,Ratio,Staphylococcus aureus [9],16
same,inhibition at 10 µM,CYP2D6,< 50%
same,half-life at 10 µM,[10],3 min
same,half-life at 10 µM,[11],6 min
same,inhibition,[12],51%
same,inhibition at 10 µM,CYP2C19,< 50%
same,residual activity at 0.3 µM,CYP3A4 [13],89.9%
same,MIC,Streptococcus pneumoniae [14],≤ 0.12 µg/mL
same,MIC,Streptococcus pneumoniae [15],≤ 0.12 µg/mL
same,MIC,Staphylococcus aureus [16],1 µg/mL
same,IC50,[17],0.53 µM
same,inhibition,[18],96%
same,MIC,Enterococcus faecalis,2 µg/mL
same,MIC,Enterococcus faecium,2 µg/mL
same,inhibition at 3 µM,KCNQ1,-2.9%
same,MIC,Staphylococcus aureus [19],2 µg/mL
same,MIC,Staphylococcus aureus [20],1 µg/mL

# Reference: ChEMBL document CHEMBL4765317, “Novel bacterial topoisomerase inhibitors derived from isomannide” (Eur J Med Chem, 2020)
